Results from ChEMBL document CHEMBL3739352, “Anticonvulsant activity, crystal structures, and preliminary safety evaluation of N-trans-cinnamoyl derivatives of selected (un)modified aminoalkanols” (Eur J Med Chem, 2016).
Activity calls are given as the source filed them. No cut-off for these calls is given here.

How the values were obtained:
Mus musculus [1] = assay: Neurotoxicity in albino Carworth Farms No.1 mouse at 300 mg/kg, ip after 0.5 hrs by rotarod test; format: toxicity, organism-based; conditions: in vivo
How it was run: (§1)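 Mice (albino Carworth Farms No.1) were dosed i.p. at 30, 100 or 300 mg/kg in 0.5% methylcellulose. They were tested 0.5 and 4 h later on a 1-inch knurled rod rotating at 6 rpm. Neurotoxicity was scored if a mouse could not stay on the rod for at least 1 min in each of three trials. Results are given as animals toxic/animals tested, with deaths noted.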

Mus musculus [2] = assay: Neurotoxicity in albino Carworth Farms No.1 mouse at 30 mg/kg, ip after 0.5 hrs by rotarod test; format: toxicity, organism-based; conditions: in vivo; how it was run: as §1
Mus musculus [3] = assay: Anticonvulsant activity in albino Carworth Farms No.1 mouse assessed as protection against subcutaneous dosed pentetrazol-induced seizures at 300 mg/kg, ip after 0.5 hrs; format: functional, organism-based
How it was run: (§2)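 Mouse i.p. screen in Carworth Farms No.1 albino mice at 30, 100 or 300 mg/kg in 0.5% methylcellulose. Testing was at 0.5 and 4 h after injection, by maximal electroshock or by subcutaneous pentetrazol challenge. Scoring was number protected / number used.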

Mus musculus [4] = assay: Anticonvulsant activity in albino Carworth Farms No.1 mouse assessed as protection against subcutaneous dosed pentetrazol-induced seizures at 100 mg/kg, ip after 4 hrs; format: functional, organism-based; how it was run: as §2
Mus musculus [5] = assay: Anticonvulsant activity in albino Carworth Farms No.1 mouse assessed as protection against subcutaneous dosed pentetrazol-induced seizures at 100 mg/kg, ip after 0.5 hrs; format: functional, organism-based; how it was run: as §2
Mus musculus [6] = assay: Anticonvulsant activity in albino Carworth Farms No.1 mouse assessed as protection against subcutaneous dosed pentetrazol-induced seizures at 30 mg/kg, ip after 4 hrs; format: functional, organism-based; how it was run: as §2
Mus musculus [7] = assay: Anticonvulsant activity in albino Carworth Farms No.1 mouse assessed as protection against subcutaneous dosed pentetrazol-induced seizures at 30 mg/kg, ip after 0.5 hrs; format: functional, organism-based; how it was run: as §2
Mus musculus [8] = assay: Anticonvulsant activity in albino Carworth Farms No.1 mouse assessed as protection against maximal electroshock-induced seizures at 300 mg/kg, ip after 4 hrs; format: functional, organism-based; how it was run: as §2
Mus musculus [9] = assay: Anticonvulsant activity in albino Carworth Farms No.1 mouse assessed as protection against maximal electroshock-induced seizures at 300 mg/kg, ip after 0.5 hrs; format: functional, organism-based; how it was run: as §2
Mus musculus [10] = assay: Anticonvulsant activity in albino Carworth Farms No.1 mouse assessed as protection against maximal electroshock-induced seizures at 100 mg/kg, ip after 4 hrs; format: functional, organism-based; how it was run: as §2
Mus musculus [11] = assay: Anticonvulsant activity in albino Carworth Farms No.1 mouse assessed as protection against maximal electroshock-induced seizures at 100 mg/kg, ip after 0.5 hrs; format: functional, organism-based; how it was run: as §2
Mus musculus [12] = assay: Anticonvulsant activity in albino Carworth Farms No.1 mouse assessed as protection against maximal electroshock-induced seizures at 30 mg/kg, ip after 0.5 hrs; format: functional, organism-based; how it was run: as §2
Salmonella typhimurium [13] = assay: Mutagenicity in Salmonella typhimurium TA98 assessed as number of revertants at 500 ug/plate by Ames test (reference value: 23 +/- 3); format: toxicity, organism-based; conditions: salmonella enterica subsp. enterica serovar typhimurium
Salmonella typhimurium [14] = assay: Mutagenicity in Salmonella typhimurium TA100 assessed as mutagenic index at 4 ug/plate by Ames test; format: toxicity, organism-based; conditions: salmonella enterica subsp. enterica serovar typhimurium
How it was run: (§3)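 Ames preincubation test. Strain culture was grown 12 h at 37 °C in nutrient broth, then mixed with compound in DMSO (final 4, 20, 100, 500, 1000 per plate) and buffer in top agar with trace histidine. This was plated on glucose minimal agar for 48 h at 37 °C. Mutagenic index = revertants with compound / DMSO control revertants, from three independent repeats.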

Salmonella typhimurium [15] = assay: Mutagenicity in Salmonella typhimurium TA100 assessed as mutagenic index at 500 ug/plate by Ames test; format: toxicity, organism-based; conditions: salmonella enterica subsp. enterica serovar typhimurium; how it was run: as §3
Salmonella typhimurium [16] = assay: Mutagenicity in Salmonella typhimurium TA1535 assessed as assessed as mutagenic index at 20 ug/plate by Ames test; format: toxicity, organism-based; conditions: salmonella enterica subsp. enterica serovar typhimurium; how it was run: as §3
Salmonella typhimurium [17] = assay: Mutagenicity in Salmonella typhimurium TA1535 assessed assessed as mutagenic index at 100 ug/plate by Ames test; format: toxicity, organism-based; conditions: salmonella enterica subsp. enterica serovar typhimurium
Salmonella typhimurium [18] = assay: Mutagenicity in Salmonella typhimurium TA1535 assessed as mutagenic index at 1000 ug/plate by Ames test; format: toxicity, organism-based; conditions: salmonella enterica subsp. enterica serovar typhimurium
Salmonella typhimurium [19] = assay: Mutagenicity in Salmonella typhimurium TA98 assessed as mutagenic index at 500 ug/plate by Ames test; format: toxicity, organism-based; conditions: salmonella enterica subsp. enterica serovar typhimurium
Salmonella typhimurium [20] = assay: Mutagenicity in Salmonella typhimurium TA98 assessed as mutagenic index at 1000 ug/plate by Ames test; format: toxicity, organism-based; conditions: salmonella enterica subsp. enterica serovar typhimurium
Mus musculus [21] = assay: Neurotoxicity in albino Carworth Farms No.1 mouse at 30 mg/kg, ip after 4 hrs by rotarod test; format: toxicity, organism-based; conditions: in vivo; how it was run: as §1
Mus musculus [22] = assay: Neurotoxicity in albino Carworth Farms No.1 mouse at 300 mg/kg, ip after 4 hrs by rotarod test; format: toxicity, organism-based; conditions: in vivo; how it was run: as §1
[23] = Lipophilicity of the compound using 95% methanol in water at 1 mg/ml by RT-TLC analysis; format: physicochemical; conditions: buffer
How it was run: (§4)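 Reversed-phase TLC with a methanol–water mobile phase at the stated methanol content (v/v). Compounds were spotted from 1 mg/mL methanol solutions after 1 h chamber saturation and located under UV light. Rf was measured and RM = log(1/Rf − 1) calculated.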

[24] = Lipophilicity of the compound using 90% methanol in water at 1 mg/ml by RT-TLC analysis; format: physicochemical; conditions: buffer; how it was run: as §4
[25] = Lipophilicity of the compound using 75% methanol in water at 1 mg/ml by RT-TLC analysis; format: physicochemical; conditions: buffer; how it was run: as §4
[26] = Lipophilicity of the compound using 65% methanol in water at 1 mg/ml by RT-TLC analysis; format: physicochemical; conditions: buffer; how it was run: as §4
Salmonella typhimurium [27] = assay: Mutagenicity in Salmonella typhimurium TA98 assessed as number of revertants at 4 ug/plate by Ames test (reference value: 23 +/- 3); format: toxicity, organism-based; conditions: salmonella enterica subsp. enterica serovar typhimurium
Salmonella typhimurium [28] = assay: Mutagenicity in Salmonella typhimurium TA1535 assessed as number of revertants at 1000 ug/plate by Ames test (reference value: 10 +/- 3); format: toxicity, organism-based; conditions: salmonella enterica subsp. enterica serovar typhimurium
Salmonella typhimurium [29] = assay: Mutagenicity in Salmonella typhimurium TA1535 assessed as number of revertants at 500 ug/plate by Ames test (reference value: 10 +/- 3); format: toxicity, organism-based; conditions: salmonella enterica subsp. enterica serovar typhimurium
Salmonella typhimurium [30] = assay: Mutagenicity in Salmonella typhimurium TA1535 assessed as number of revertants at 100 ug/plate by Ames test (reference value: 10 +/- 3); format: toxicity, organism-based; conditions: salmonella enterica subsp. enterica serovar typhimurium
Salmonella typhimurium [31] = assay: Mutagenicity in Salmonella typhimurium TA1535 assessed as number of revertants at 20 ug/plate by Ames test (reference value: 10 +/- 3); format: toxicity, organism-based; conditions: salmonella enterica subsp. enterica serovar typhimurium
Salmonella typhimurium [32] = assay: Mutagenicity in Salmonella typhimurium TA1535 assessed as number of revertants at 4 ug/plate by Ames test (reference value: 10 +/- 3); format: toxicity, organism-based; conditions: salmonella enterica subsp. enterica serovar typhimurium
Salmonella typhimurium [33] = assay: Mutagenicity in Salmonella typhimurium TA100 assessed as number of revertants at 1000 ug/plate by Ames test (reference value: 77 +/-4); format: toxicity, organism-based; conditions: salmonella enterica subsp. enterica serovar typhimurium
How it was run: (§5)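 Salmonella TA100 preincubation Ames assay: overnight-type 12 h broth culture at 37 °C, compound in DMSO at final 4–1000 per plate, top agar with trace histidine, glucose minimal agar, 48 h at 37 °C. Revertant colonies per plate were counted, with a DMSO negative control and a sodium azide positive control. Three independent repetitions were run.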

Salmonella typhimurium [34] = assay: Mutagenicity in Salmonella typhimurium TA100 assessed as number of revertants at 500 ug/plate by Ames test (reference value: 77 +/-4); format: toxicity, organism-based; conditions: salmonella enterica subsp. enterica serovar typhimurium; how it was run: as §5
Salmonella typhimurium [35] = assay: Mutagenicity in Salmonella typhimurium TA100 assessed as number of revertants at 4 ug/plate by Ames test (reference value: 77 +/-4); format: toxicity, organism-based; conditions: salmonella enterica subsp. enterica serovar typhimurium; how it was run: as §5

SMILES | Activity (Mus musculus [1]) | Activity (Mus musculus [2]) | Activity (Mus musculus [3]) | Activity (Mus musculus [4]) | Activity (Mus musculus [5]) | Activity (Mus musculus [6]) | Activity (Mus musculus [7]) | Activity (Mus musculus [8]) | Activity (Mus musculus [9]) | Activity (Mus musculus [10]) | Activity (Mus musculus [11]) | Activity (Mus musculus [12]) | Activity (Salmonella typhimurium [13]) | Activity_index (Salmonella typhimurium [14]) | Activity_index (Salmonella typhimurium [15]) | Activity_index (Salmonella typhimurium [16]) | Activity_index (Salmonella typhimurium [17]) | Activity_index (Salmonella typhimurium [18]) | Activity_index (Salmonella typhimurium [19]) | Activity_index (Salmonella typhimurium [20]) | other results
CC(C)C(CO)NC(=O)/C=C/c1ccccc1 (racemic) | Non-toxic | Non-toxic | inactive | inactive | inactive | inactive | inactive | Active | Active | inactive | inactive | inactive | 16 | 1.1 | 1 | 0.6 | 0.6 | 0.7 | 0.8 | 0.7 | Activity (Mus musculus [21]): Non-toxic; Activity (Mus musculus [22]): Non-toxic; Rm [23]: -0.63; Rm [24]: -0.45; Rm [25]: -0.1; Rm [26]: 0.31; Activity (Salmonella typhimurium [27]): 20; Activity (Salmonella typhimurium [28]): 7; Activity (Salmonella typhimurium [29]): 7; Activity (Salmonella typhimurium [30]): 6; Activity (Salmonella typhimurium [31]): 6; Activity (Salmonella typhimurium [32]): 5; Activity (Salmonella typhimurium [33]): 80; Activity (Salmonella typhimurium [34]): 79; Activity (Salmonella typhimurium [35]): 83
CC(CO)NC(=O)/C=C/c1ccccc1 (racemic) | Non-toxic | Non-toxic | Active | inactive | inactive | inactive | inactive | Active | Active | inactive | Active | inactive | 24 | 0.9 | 0.8 | 0.6 | 0.5 | 0.6 | 1 | 0.8 | Activity (Mus musculus [21]): Non-toxic; Activity (Mus musculus [22]): Non-toxic; Rm [23]: -0.69; Rm [24]: -0.6; Rm [25]: -0.27; Rm [26]: -0.03; Activity (Salmonella typhimurium [27]): 20; Activity (Salmonella typhimurium [28]): 6; Activity (Salmonella typhimurium [29]): 8; Activity (Salmonella typhimurium [30]): 5; Activity (Salmonella typhimurium [31]): 6; Activity (Salmonella typhimurium [32]): 15; Activity (Salmonella typhimurium [33]): 67; Activity (Salmonella typhimurium [34]): 65; Activity (Salmonella typhimurium [35]): 67
O=C(/C=C/c1ccccc1)N[C@H]1CCCC[C@@H]1O (racemic) | Toxic | Non-toxic | inactive | inactive | inactive | inactive | inactive | inactive | inactive | inactive | Active | inactive | 19 | 0.9 | 1 | 1.4 | 0.6 | 0.6 | 0.8 | 0.8 | Activity (Mus musculus [21]): Non-toxic; Activity (Mus musculus [22]): Toxic; Rm [23]: -0.52; Rm [24]: -0.43; Rm [25]: -0.09; Rm [26]: 0.33; Activity (Salmonella typhimurium [27]): 22; Activity (Salmonella typhimurium [28]): 6; Activity (Salmonella typhimurium [29]): 7; Activity (Salmonella typhimurium [30]): 6; Activity (Salmonella typhimurium [31]): 14; Activity (Salmonella typhimurium [32]): 5; Activity (Salmonella typhimurium [33]): 70; Activity (Salmonella typhimurium [34]): 73; Activity (Salmonella typhimurium [35]): 71
